Results from different studies.
Compare with care: the assays were run in different laboratories.
BRDT BD2: Bromodomain testis-specific protein, BD2 (BRDT, Homo sapiens, UniProt Q58F21)
BRWD1 BD2: Bromodomain and WD repeat-containing protein 1, BD2 (BRWD1, Homo sapiens, UniProt Q9NSI6)
DYRK3: Dual specificity tyrosine-phosphorylation-regulated kinase 3 (DYRK3, Homo sapiens, UniProt O43781)
PTGS2: Prostaglandin G/H synthase 2 (PTGS2, Homo sapiens, UniProt P35354)
DYRK1B: Dual specificity tyrosine-phosphorylation-regulated kinase 1B (DYRK1B, Homo sapiens, UniProt Q9Y463)
CDKL5: Cyclin-dependent kinase-like 5 (CDKL5, Homo sapiens, UniProt O76039)

| SMILES | target | test | test system | conditions | measurement | value |
| --- | --- | --- | --- | --- | --- | --- |
| CN(C)C1CCN(CC#Cc2nn(C3CCCC3)c3nc(NCc4ccccc4)ncc23)C1 (stereo not shown) | Serine/threonine-protein kinase PAK 1 (PAK1, Homo sapiens, UniProt Q13153) | enzyme activity, inhibitor, FRET | – | 0.1 µM | inhibition | 2% |
| NS(=O)(=O)c1ccc(Nc2nc(-c3ccc(F)cc3)c3ccccc3n2)cc1 | BRDT BD2 | binding, competition with immobilised ligand | – | 1 µM | remaining binding | 4% |
| CCN1CCN(Cc2ccc(NC(=O)c3ccc(C)c(Oc4ccnc5[nH]ccc45)c3)cc2C(F)(F)F)CC1 | Microtubule-associated serine/threonine-protein kinase 3 (MAST3, Homo sapiens, UniProt O60307) | target engagement in cells, inhibitor, chemoproteomics | Huh-7 | 1 µM | inhibition | -11.3% |
| Oc1ccc(-c2nc(-c3ccncc3)c(-c3ccc(F)cc3)[nH]2)cc1 | BRWD1 BD2 | thermal stability, DSF | – | 10 µM | ΔTm | -0.73 °C |
| N#Cc1cccc(Nc2nc3cc(C(=O)O)ccc3c3cnccc23)c1 | DYRK3 | enzyme activity, inhibitor, radiometric | – | 1 µM | remaining activity | 0% |
| Cc1cc2c(NC(=O)c3cccc(C(=O)O)c3)cccc2nn1 | CREB-binding protein, bromodomain (CREBBP, Homo sapiens, UniProt Q92793) | thermal stability, DSF | – | 100 µM | ΔTm | 4 °C |
| O=C(O)c1ccc(O)cc1 | PTGS2 | enzyme activity, inhibitor | – | 1.95 µg/mL | inhibition | 41.7% |
| O=C(O)c1ccc2c(c1)nc(Nc1ccccc1)c1ccncc12 | DYRK1B | enzyme activity, inhibitor, radiometric | – | 1 µM | remaining activity | 73% |
| O=c1cc(-c2ccc(O)c(O)c2)oc2cc(O)cc(O)c12 | PTGS2 | enzyme activity, inhibitor | – | 0.12 µg/mL | inhibition | 21.6% |
| Cc1cnc(Nc2ccc(OCCN3CCCC3)cc2)nc1Nc1cccc(S(=O)(=O)NC(C)(C)C)c1 | BRDT BD2 | thermal stability, DSF | – | 10 µM | ΔTm | 2.69 °C |
| CC(CCC(=O)NCC(=O)O)C1CCC2C3CCC4CC(O)CCC4(C)C3CC(O)C12C (stereo not shown) | Serine hydroxymethyltransferase, mitochondrial (SHMT2, Homo sapiens, UniProt P34897) | thermal stability | – | 50 µM | ΔTm | 12.3 °C |
| C[S+]([O-])c1ccc(-c2nc(-c3ccncc3)c(-c3ccc(F)cc3)[nH]2)cc1 (stereo not shown) | Transcription intermediary factor 1-beta (TRIM28, Homo sapiens, UniProt Q13263) | thermal stability, DSF | – | 10 µM | ΔTm | 1.43 °C |
| O=C(O)c1ccc2c(c1)nc(NCCc1cccc(F)c1)c1ccncc12 | DYRK1B | enzyme activity, inhibitor, radiometric | – | 1 µM | remaining activity | 106% |
| COC(=O)c1ccc(O)cc1 | PTGS2 | enzyme activity, inhibitor | – | 0.98 µg/mL | inhibition | 0% |
| O=C(O)c1ccc2c(c1)nc(Nc1ccc(F)c(Cl)c1)c1ccncc12 | DYRK1B | enzyme activity, inhibitor, radiometric | – | 1 µM | remaining activity | 22% |
| O=C(NCCCNc1nc(Nc2cccc(NC(=O)N3CCCC3)c2)ncc1C1CC1)C1CCC1 | NUAK family SNF1-like kinase 1 (NUAK1, Homo sapiens, UniProt O60285) | enzyme activity, inhibitor, radiometric | – | 1 µM | remaining activity | 51% |
| Nc1ncnc2occ(-c3ccc(NC(=O)Nc4cc(C(F)(F)F)ccc4F)cc3)c12 | CDKL5 | cell-free assay | – | 20 µM | remaining signal | 4.3% |
| O=C(O)c1ccc2c(c1)nc(Nc1ccc(Cl)cc1)c1ccncc12 | DYRK3 | enzyme activity, inhibitor, radiometric | – | 1 µM | remaining activity | 2% |
| COc1ccc2c(c1)c(CC(=O)O)c(C(F)(F)F)n2C(=O)c1ccc(Cl)cc1 | PTGS2 | enzyme activity, inhibitor | – | – | kinact/KI | 13000 M⁻¹ s⁻¹ |
| O=C(O)c1ccc2c(c1)nc(Nc1ccc(Cl)cc1)c1ncncc12 | DYRK3 | enzyme activity, inhibitor, radiometric | – | 1 µM | remaining activity | 9% |
| COc1ccc(-c2cc(=O)c3c(O)cc(O[C@@H]4O[C@H](CO)[C@@H](O)[C@H](O)[C@H]4O)cc3o2)cc1O | PTGS2 | enzyme activity, inhibitor | – | 31.25 µg/mL | inhibition | 100% |
| O=C(O)c1ccc2c(c1)nc(NCCc1ccccc1)c1ncncc12 | DYRK3 | enzyme activity, inhibitor, radiometric | – | 1 µM | remaining activity | 25% |
| Cc1cc2c(cc1N1C(=O)c3cccc4c(Cl)ccc(c34)C1=O)n(C)c(=O)n2C | BRWD1 BD2 | thermal stability, DSF | – | 10 µM | ΔTm | -1.4 °C |
| O=c1cc(-c2ccc(O)cc2)oc2cc(O)cc(O)c12 | PTGS2 | enzyme activity, inhibitor | – | 31.25 µg/mL | inhibition | 100% |
| Cc1ccc(C(=O)Nc2ccc(CN3CCN(C)CC3)c(C(F)(F)F)c2)cc1C#Cc1cnc2cccnn12 | CDKL5 | enzyme activity | – | 23.5 nM | remaining activity | 100% |
| C=C[C@@]1(C)C=C2CC[C@@H]3[C@](C)(CCC[C@@]3(C)C(=O)O)[C@H]2CC1 | PTGS2 | enzyme activity, inhibitor | – | 0.24 µg/mL | inhibition | 0% |
| O=C(O)c1ccc2c(c1)nc(Nc1ccc3ccccc3c1)c1ccncc12 | DYRK1B | enzyme activity, inhibitor, radiometric | – | 1 µM | remaining activity | 84% |
| CCOc1ccc2cc(-c3nn(CC4CCN(C)CC4)c4ncnc(N)c34)ccc2c1 | Calmodulin-domain protein kinase 1 (CDPK1, Toxoplasma gondii, UniProt Q9BJF5) | thermal stability, DSF | – | 20 µM | ΔTm | 12.3 °C |
